Source: ChEMBL document CHEMBL5303300, “EUbOPEN Chemogenomics Library - Multiplex” (2023)
Values joined by “and” are separate entries in the source; they are usually repeats but may differ in a detail not shown here. Equal values may be shown once.

System: U2OS
Assay: Multiplex assay against U2OS
Assay type: toxicity, cell-based
Details: human, number of replicates 2
Summary of the method: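 On a CQ1 microscope at 37°C and 5% CO2, live cells were imaged after compound addition. They had been stained at seeding with Hoechst33342, BioTracker Green Microtubule Cytoskeleton Dye, MitoTracker Red and Annexin V Alexa Fluor 680. CellPathfinder machine-learning gating assigned cells to Hoechst high-intensity objects or normal cells, normal cells to healthy, pyknosed or fragmented nuclei, and pyknosed cells to mitotic or apoptotic. Tubulin, mitochondrial-mass and membrane-permeability phenotypes are per cents of healthy-nucleus cells.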

[1] = 12 h, 1 µM, compound concentration 1 uM
[2] = 12 h, 10 µM, compound concentration 10 uM
[3] = 24 h, 1 µM, compound concentration 1 uM
[4] = 24 h, 10 µM, compound concentration 10 uM
[5] = 48 h, 1 µM, compound concentration 1 uM
[6] = 48 h, 10 µM, compound concentration 10 uM

In the case of `CC(C)N1CCN(Cc2cnc(-c3cc(-c4cccc5[nH]ccc45)cc4[nH]ncc34)o2)CC1` [NEMIRALISIB], the “Population Apoptotic (%)” value [1] is reported as 42% and 80%, the “Population Fragmented Nuclei (%)” value [1] is reported as 12% and 2% and the “Population Healthy Nuclei (%)” value [1] is reported as 70% and 85%. For the same molecule, the “Population Hoechst High Intensity Objects (%)” value [1] was 0%, the “Population Membrane Permeable-Phenotype (%)” value [1] was 0% and 1% and the “Population Mitochondria Different-Phenotype (%)” value [1] was 3% and 0%. The “Population Mitotic Cells (%)” value [1] was 57% and 20%, the “Population Normal (%)” value [1] was 100% and 99% and the “Population Pyknosed Nuclei (%)” value [1] was 17% and 11%. For the same molecule, the “Population Tubulin-Different-Phenotype (%)” value [1] was 53% and 72%, the “Population Apoptotic (%)” value [2] was 69% and 57% and the “Population Fragmented Nuclei (%)” value [2] was 13%. The “Population Healthy Nuclei (%)” value [2] was 62% and 65%, the “Population Hoechst High Intensity Objects (%)” value [2] was 0% and the “Population Membrane Permeable-Phenotype (%)” value [2] was 15% and 8%. For the same molecule, the “Population Mitotic Cells (%)” value [2] was 30% and 42%, the “Population Normal (%)” value [2] was 100% and the “Population Pyknosed Nuclei (%)” value [2] was 24% and 20%. For the same molecule, the “Population Tubulin-Different-Phenotype (%)” value [2] was 18% and 30%, the “Population Apoptotic (%)” value [3] was 60% and 80% and the “Population Fragmented Nuclei (%)” value [3] was 4% and 3%. For the same molecule, the “Population Healthy Nuclei (%)” value [3] was 72% and 87%, the “Population Hoechst High Intensity Objects (%)” value [3] was 0% and the “Population Membrane Permeable-Phenotype (%)” value [3] was 0% and 1%. For the same molecule, the “Population Mitochondria Different-Phenotype (%)” value [3] was 0% and 2%, the “Population Mitotic Cells (%)” value [3] was 40% and 19% and the “Population Normal (%)” value [3] was 100% and 99%. The “Population Pyknosed Nuclei (%)” value [3] was 22% and 9%, the “Population Tubulin-Different-Phenotype (%)” value [3] was 59% and 78% and the “Population Apoptotic (%)” value [4] was 33% and 60%. The “Population Fragmented Nuclei (%)” value [4] was 10%, the “Population Healthy Nuclei (%)” value [4] was 52% and 55% and the “Population Hoechst High Intensity Objects (%)” value [4] was 2% and 0%. The “Population Membrane Permeable-Phenotype (%)” value [4] was 4% and 8%, the “Population Mitochondria Different-Phenotype (%)” value [4] was 36% and 43% and the “Population Mitotic Cells (%)” value [4] was 66% and 39%. The “Population Normal (%)” value [4] was 97% and 99%, the “Population Pyknosed Nuclei (%)” value [4] was 37% and 34% and the “Population Tubulin-Different-Phenotype (%)” value [4] was 32% and 33%. The “Population Apoptotic (%)” value [5] was 47% and 70%, the “Population Fragmented Nuclei (%)” value [5] was 4% and 3% and the “Population Healthy Nuclei (%)” value [5] was 74% and 88%. The “Population Hoechst High Intensity Objects (%)” value [5] was 0%, the “Population Membrane Permeable-Phenotype (%)” value [5] was 1% and 2% and the “Population Mitochondria Different-Phenotype (%)” value [5] was 1% and 0%. The “Population Mitotic Cells (%)” value [5] was 52% and 29%, the “Population Normal (%)” value [5] was 100% and the “Population Pyknosed Nuclei (%)” value [5] was 20% and 8%. For the same molecule, the “Population Tubulin-Different-Phenotype (%)” value [5] was 81% and 76%, the “Population Apoptotic (%)” value [6] was 60% and 67% and the “Population Fragmented Nuclei (%)” value [6] was 23% and 8%. For the same molecule, the “Population Healthy Nuclei (%)” value [6] was 25% and 55%, the “Population Hoechst High Intensity Objects (%)” value [6] was 3% and 2% and the “Population Membrane Permeable-Phenotype (%)” value [6] was 12% and 11%. For the same molecule, the “Population Mitochondria Different-Phenotype (%)” value [6] was 37% and 35%, the “Population Mitotic Cells (%)” value [6] was 39% and 32% and the “Population Normal (%)” value [6] was 96% and 97%. The “Population Pyknosed Nuclei (%)” value [6] was 51% and 35% and the “Population Tubulin-Different-Phenotype (%)” value [6] was 25% and 38%.

For `CC(C)(C)c1cnc(CSc2cnc(NC(=O)C3CCNCC3)s2)o1` [BMS-387032], the “Population Apoptotic (%)” value [1] was 83% and 88%, the “Population Healthy Nuclei (%)” value [1] was 60% and 73% and the “Population Hoechst High Intensity Objects (%)” value [1] was 1% and 0%. For the same molecule, the “Population Membrane Permeable-Phenotype (%)” value [1] was 8% and 3%, the “Population Mitochondria Different-Phenotype (%)” value [1] was 2% and 4% and the “Population Mitotic Cells (%)” value [1] was 16% and 12%. The “Population Normal (%)” value [1] was 98% and 100%, the “Population Pyknosed Nuclei (%)” value [1] was 10% and 19% and the “Population Tubulin-Different-Phenotype (%)” value [1] was 80% and 82%. The “Total Cell Count” value [1] was 61 and 128, the “Population Apoptotic (%)” value [2] was 85% and 65% and the “Population Healthy Nuclei (%)” value [2] was 32% and 71%. The “Population Hoechst High Intensity Objects (%)” value [2] was 0% and 1%, the “Population Mitochondria Different-Phenotype (%)” value [2] was 7% and 11% and the “Population Mitotic Cells (%)” value [2] was 14% and 35%. For the same molecule, the “Population Normal (%)” value [2] was 100% and 98%, the “Population Pyknosed Nuclei (%)” value [2] was 17% and 22% and the “Population Apoptotic (%)” value [3] was 66% and 94%. The “Population Fragmented Nuclei (%)” value [3] was 22% and 9%, the “Population Healthy Nuclei (%)” value [3] was 62% and 69% and the “Population Hoechst High Intensity Objects (%)” value [3] was 1% and 0%. For the same molecule, the “Population Membrane Permeable-Phenotype (%)” value [3] was 8% and 1%, the “Population Mitochondria Different-Phenotype (%)” value [3] was 5% and the “Population Normal (%)” value [3] was 98% and 100%. The “Population Pyknosed Nuclei (%)” value [3] was 15% and 21%, the “Population Tubulin-Different-Phenotype (%)” value [3] was 75% and 77% and the “Total Cell Count” value [3] was 60 and 163. The “Population Apoptotic (%)” value [4] was 87% and 78%, the “Population Healthy Nuclei (%)” value [4] was 32% and 41% and the “Population Hoechst High Intensity Objects (%)” value [4] was 0%. For the same molecule, the “Population Mitochondria Different-Phenotype (%)” value [4] was 21% and 25%, the “Population Mitotic Cells (%)” value [4] was 12% and 21% and the “Population Normal (%)” value [4] was 100% and 99%. The “Population Pyknosed Nuclei (%)” value [4] was 18% and 46%, the “Population Tubulin-Different-Phenotype (%)” value [4] was 57% and 52% and the “Population Apoptotic (%)” value [5] was 68% and 93%. For the same molecule, the “Population Fragmented Nuclei (%)” value [5] was 23% and 8%, the “Population Healthy Nuclei (%)” value [5] was 55% and 66% and the “Population Hoechst High Intensity Objects (%)” value [5] was 0%. The “Population Mitochondria Different-Phenotype (%)” value [5] was 6% and 5%, the “Population Normal (%)” value [5] was 100% and the “Population Pyknosed Nuclei (%)” value [5] was 21% and 25%. For the same molecule, the “Population Tubulin-Different-Phenotype (%)” value [5] was 89% and 80%, the “Total Cell Count” value [5] was 89 and 235 and the “Population Apoptotic (%)” value [6] was 84% and 94%. For the same molecule, the “Population Healthy Nuclei (%)” value [6] was 21% and 9%, the “Population Hoechst High Intensity Objects (%)” value [6] was 0% and 4% and the “Population Membrane Permeable-Phenotype (%)” value [6] was 80% and 41%. The “Population Mitochondria Different-Phenotype (%)” value [6] was 40% and 52%, the “Population Mitotic Cells (%)” value [6] was 15% and 5% and the “Population Normal (%)” value [6] was 100% and 95%. The “Population Pyknosed Nuclei (%)” value [6] was 27% and 75% and the “Population Tubulin-Different-Phenotype (%)” value [6] was 50% and 76%.

`COc1ccccc1-c1cc(Nc2cccc(CS(N)(=O)=O)c2)ncn1` was tested, and the “Population Apoptotic (%)” value [1] was 75% and 86%, the “Population Fragmented Nuclei (%)” value [1] was 13% and 5% and the “Population Healthy Nuclei (%)” value [1] was 75% and 84%. For the same molecule, the “Population Hoechst High Intensity Objects (%)” value [1] was 0%, the “Population Membrane Permeable-Phenotype (%)” value [1] was 7% and 3% and the “Population Mitochondria Different-Phenotype (%)” value [1] was 0% and 1%. The “Population Mitotic Cells (%)” value [1] was 25% and 13%, the “Population Normal (%)” value [1] was 100% and the “Population Pyknosed Nuclei (%)” value [1] was 11% and 10%. The “Population Tubulin-Different-Phenotype (%)” value [1] was 62% and 80%, the “Population Apoptotic (%)” value [2] was 63% and 66% and the “Population Healthy Nuclei (%)” value [2] was 82% and 50%. The “Population Hoechst High Intensity Objects (%)” value [2] was 0%, the “Population Mitochondria Different-Phenotype (%)” value [2] was 1% and 0% and the “Population Mitotic Cells (%)” value [2] was 36% and 33%. The “Population Normal (%)” value [2] was 100%, the “Population Pyknosed Nuclei (%)” value [2] was 12% and 13% and the “Population Tubulin-Different-Phenotype (%)” value [2] was 72% and 34%. For the same molecule, the “Population Apoptotic (%)” value [3] was 80% and 86%, the “Population Healthy Nuclei (%)” value [3] was 70% and 88% and the “Population Hoechst High Intensity Objects (%)” value [3] was 0%. The “Population Membrane Permeable-Phenotype (%)” value [3] was 2% and 1%, the “Population Mitochondria Different-Phenotype (%)” value [3] was 2% and 0% and the “Population Mitotic Cells (%)” value [3] was 20% and 13%. The “Population Normal (%)” value [3] was 100%, the “Population Pyknosed Nuclei (%)” value [3] was 8% and 7% and the “Population Tubulin-Different-Phenotype (%)” value [3] was 51% and 77%. The “Population Apoptotic (%)” value [4] was 80%, the “Population Healthy Nuclei (%)” value [4] was 79% and 62% and the “Population Hoechst High Intensity Objects (%)” value [4] was 0%. For the same molecule, the “Population Mitochondria Different-Phenotype (%)” value [4] was 1% and 11%, the “Population Mitotic Cells (%)” value [4] was 19% and 20% and the “Population Normal (%)” value [4] was 100%. The “Population Pyknosed Nuclei (%)” value [4] was 16% and 18%, the “Population Tubulin-Different-Phenotype (%)” value [4] was 76% and 50% and the “Population Apoptotic (%)” value [5] was 75% and 83%. For the same molecule, the “Population Fragmented Nuclei (%)” value [5] was 13% and 4%, the “Population Healthy Nuclei (%)” value [5] was 77% and 88% and the “Population Hoechst High Intensity Objects (%)” value [5] was 0%. For the same molecule, the “Population Membrane Permeable-Phenotype (%)” value [5] was 8% and 1%, the “Population Mitochondria Different-Phenotype (%)” value [5] was 0% and the “Population Mitotic Cells (%)” value [5] was 25% and 16%. For the same molecule, the “Population Normal (%)” value [5] was 100%, the “Population Pyknosed Nuclei (%)” value [5] was 9% and 7% and the “Population Tubulin-Different-Phenotype (%)” value [5] was 75% and 78%. The “Population Apoptotic (%)” value [6] was 66% and 77%, the “Population Fragmented Nuclei (%)” value [6] was 18% and 7% and the “Population Healthy Nuclei (%)” value [6] was 60% and 73%. The “Population Hoechst High Intensity Objects (%)” value [6] was 0%, the “Population Membrane Permeable-Phenotype (%)” value [6] was 8% and 6% and the “Population Mitochondria Different-Phenotype (%)” value [6] was 6% and 3%. The “Population Mitotic Cells (%)” value [6] was 33% and 22%, the “Population Normal (%)” value [6] was 100% and the “Population Pyknosed Nuclei (%)” value [6] was 20% and 18%. For the same molecule, the “Population Tubulin-Different-Phenotype (%)” value [6] was 55% and 73%.
